# Measured values from article PMC3461162 (British Journal of Cancer, 2012).
# “And” between values parts separate entries of the source, which are not always exact repeats. Equal values may be shown once. “Also recorded” adds a separate entry of the source.
# Columns and labels:
# Format in all cases: in vivo, human
# [1] = Phase I dose-escalation safety and tolerability: adverse events, DLTs, MTD
# Outline: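 Multicentre, open-label, dose-escalation study. A single oral dose on day 1 was followed one week later by continuous twice-daily dosing, starting at 10 mg. The first three cohorts got solution, later cohorts tablets. AEs were graded by CTC v3.0 from consent to 30 days after stopping. DLT: a CTC grade 3 AE, or a laboratory abnormality with clinical signs, within 42 days (extended from 35). MTD: last dose below the non-tolerated dose.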
# [2] = Urine pharmacokinetics after single dose; settings: for CL renal: human, urine, oral, CLR, Amean (n) (range); for fe (0–24), dose fraction excreted unchanged in the urine, Amean (n) (range): zero to 24 h post dose
# [3] = test system: phosphorylation levels of 4E-BP1 on threonine^37/46 in peripheral blood mononuclear cells (PBMCs); assay: 4E-BP1 phosphorylation in PBMCs; settings: 2 h post dose, MTD cohort (90 mg)
# Outline: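 Adult patients with refractory advanced solid tumours or lymphoma got one oral dose on day 1, then continuous twice-daily dosing from one week later. They fasted at least 1 h before and after each dose. PBMCs were taken pre-dose and 2, 8 and 24 h post dose on day 1. Antibodies to the phosphorylated forms were used: AKT Ser473 by mesoscale detection, 4E-BP1 Thr37/46 by FACS.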
# [4] = test system: advanced solid tumours or lymphomas; assay: Tumour response by RECIST v1.0
# Outline: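 Patients got a single oral dose on day 1, then continuous twice-daily dosing until disease progression or unmanageable toxicity. Baseline RECIST assessment used CT or MRI of chest, abdomen and pelvis before treatment, repeated every 8 weeks.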
# [5] = 90 mg BID tablet (n=11), CTCAE grade 1–2
# [6] = 90 mg BID tablet (n=11), CTCAE grade ⩾3
# [7] = 120 mg BID tablet (n=10), CTCAE grade 1–2
# [8] = 120 mg BID tablet (n=10), CTCAE grade ⩾3
# [9] = CTCAE grade 3, all cohorts, a patient may have experienced more than one DLT
# [10] = Total (n=49), Any grade occurring in cycle 1/2
smiles,measurement,setting,value
COc1ccc(-c2ccc3c(N4CCOC[C@@H]4C)nc(N4CCOC[C@@H]4C)nc3n2)cc1CO [AZD8055],"Increased GGT: patients with AZD8055-related AE, n (%)",[1]; [5],0%
same,"Nausea: patients with AZD8055-related AE, n (%)",[1]; [5],2 (18) %
same,"Stomatitis: patients with AZD8055-related AE, n (%)",[1]; [5],2 (18) %
same,"Fatigue: patients with AZD8055-related AE, n (%)",[1]; [6],0%
same,"Hyperglycaemia: patients with AZD8055-related AE, n (%)",[1]; [6],0%
same,"Increased ALT: patients with AZD8055-related AE, n (%)",[1]; [6],1 (9) %
same,"Increased AST: patients with AZD8055-related AE, n (%)",[1]; [6],2 (18) %
same,"Increased GGT: patients with AZD8055-related AE, n (%)",[1]; [6],1 (9) %
same,"Nausea: patients with AZD8055-related AE, n (%)",[1]; [6],0%
same,"Stomatitis: patients with AZD8055-related AE, n (%)",[1]; [6],0%
same,Patients with DLT (grade 3 rise in transaminases),"[1]; 120 mg BID cohort, patients evaluable for DLT",3 and 3/9
same,"Fatigue: patients with AZD8055-related AE, n (%)",[1]; [7],2 (20) %
same,"Hyperglycaemia: patients with AZD8055-related AE, n (%)",[1]; [7],2 (20) %
same,"Increased ALT: patients with AZD8055-related AE, n (%)",[1]; [7],1 (10) %
same,"Increased AST: patients with AZD8055-related AE, n (%)",[1]; [7],1 (10) %
same,"Increased GGT: patients with AZD8055-related AE, n (%)",[1]; [7],1 (10) %
same,"Nausea: patients with AZD8055-related AE, n (%)",[1]; [7],1 (10) %
same,"Stomatitis: patients with AZD8055-related AE, n (%)",[1]; [7],2 (20) %
same,"Fatigue: patients with AZD8055-related AE, n (%)",[1]; [8],0%
same,"Hyperglycaemia: patients with AZD8055-related AE, n (%)",[1]; [8],0%
same,"Increased ALT: patients with AZD8055-related AE, n (%)",[1]; [8],2 (20) %
same,"Increased AST: patients with AZD8055-related AE, n (%)",[1]; [8],2 (20) %
same,"Increased GGT: patients with AZD8055-related AE, n (%)",[1]; [8],0%
same,"Nausea: patients with AZD8055-related AE, n (%)",[1]; [8],0%
same,"Stomatitis: patients with AZD8055-related AE, n (%)",[1]; [8],0%
same,Non-tolerated dose,"[1]; BID, DLTs in 3/9 evaluable patients",120 mg
same,"DLTs: Increased ALT, Total (%)",[1]; [9],3 (6) %
same,"DLTs: Increased AST, Total (%)",[1]; [9],3 (6) %
same,"Fatigue: patients with AZD8055-related AE, n (%)",[1]; [10],8 (16) %
same,"Hyperglycaemia: patients with AZD8055-related AE, n (%)",[1]; [10],6 (12) %
same,"Increased ALT: patients with AZD8055-related AE, n (%)",[1]; [10],11 (22) %
same,"Increased AST: patients with AZD8055-related AE, n (%)",[1]; [10],11 (22) %
same,"Increased GGT: patients with AZD8055-related AE, n (%)",[1]; [10],5 (10) %
same,"Nausea: patients with AZD8055-related AE, n (%)",[1]; [10],7 (14) %
same,"Stomatitis: patients with AZD8055-related AE, n (%)",[1]; [10],6 (12) %
same,"Fatigue: patients with AZD8055-related AE, n (%)","[1]; Total (n=49), CTCAE grade 1–2",8 (16) %
same,"Hyperglycaemia: patients with AZD8055-related AE, n (%)","[1]; Total (n=49), CTCAE grade 1–2",6 (12) %
same,"Increased ALT: patients with AZD8055-related AE, n (%)","[1]; Total (n=49), CTCAE grade 1–2",5 (10) %
same,"Increased AST: patients with AZD8055-related AE, n (%)","[1]; Total (n=49), CTCAE grade 1–2",4 (8) %
same,"Increased GGT: patients with AZD8055-related AE, n (%)","[1]; Total (n=49), CTCAE grade 1–2",3 (6) %
same,"Nausea: patients with AZD8055-related AE, n (%)","[1]; Total (n=49), CTCAE grade 1–2",7 (14) %
same,"Stomatitis: patients with AZD8055-related AE, n (%)","[1]; Total (n=49), CTCAE grade 1–2",6 (12) %
same,"Fatigue: patients with AZD8055-related AE, n (%)","[1]; Total (n=49), CTCAE grade ⩾3",0%
same,"Hyperglycaemia: patients with AZD8055-related AE, n (%)","[1]; Total (n=49), CTCAE grade ⩾3",0%
same,"Increased ALT: patients with AZD8055-related AE, n (%)","[1]; Total (n=49), CTCAE grade ⩾3",6 (12) %
same,"Increased AST: patients with AZD8055-related AE, n (%)","[1]; Total (n=49), CTCAE grade ⩾3",7 (14) %
same,"Increased GGT: patients with AZD8055-related AE, n (%)","[1]; Total (n=49), CTCAE grade ⩾3",2 (4) %
same,"Nausea: patients with AZD8055-related AE, n (%)","[1]; Total (n=49), CTCAE grade ⩾3",0%
same,"Stomatitis: patients with AZD8055-related AE, n (%)","[1]; Total (n=49), CTCAE grade ⩾3",0%
same,"Fatigue, AE assessed to be related to AZD8055, frequency",[1]; all patients (n=49),16%
same,Maximum tolerated dose (MTD),"[1]; oral, patients with advanced solid tumours or lymphomas",90 mg BID
same,"Patients requiring dose reductions as a result of increased transaminases, assessed to be AZD8055-related","[1]; three patients, one each in the 60, 90 and 120 mg BID tablet groups",6%
same,Patients with a dose interruption,"[1]; within cycles 1 and 2, 11 patients, 7 because of an AE",22%
same,Dose excreted unchanged in the urine,"[2]; all dose levels, first 24 h following the single dose",< 0.25%
same,CL renal,"[2]; 10 mg, single dose, 10 mg solution",1.95 mL/min
same,CL renal,"[2]; 20 mg, single dose, 20 mg solution",1.29 mL/min
same,CL renal,"[2]; 40 mg, single dose, 40 mg solution",1.78 mL/min
same,CL renal,"[2]; 40 mg, single dose, 40 mg tablet",3.68 mL/min
same,CL renal,"[2]; 60 mg, single dose, 60 mg tablet",2.67 mL/min
same,CL renal,"[2]; 90 mg, single dose, 90 mg tablet",1.75 mL/min
same,CL renal,"[2]; 120 mg, single dose, 120 mg tablet",1.68 mL/min
same,Renal clearance,[2]; single dose,low renal clearance
same,"fe (0–24), dose fraction excreted unchanged in the urine, Amean (n) (range)","[2]; single dose, 10 mg solution",0.0248 (4) (0.0121–0.0438) %
same,"fe (0–24), dose fraction excreted unchanged in the urine, Amean (n) (range)","[2]; single dose, 20 mg solution",0.0114 (3) (0.00512–0.0207) %
same,"fe (0–24), dose fraction excreted unchanged in the urine, Amean (n) (range)","[2]; single dose, 40 mg solution",0.0227 (5) (0.00907–0.0423) %
same,"fe (0–24), dose fraction excreted unchanged in the urine, Amean (n) (range)","[2]; single dose, 40 mg tablet",0.0881 (6) (0.0043–0.224) %
same,"fe (0–24), dose fraction excreted unchanged in the urine, Amean (n) (range)","[2]; single dose, 60 mg tablet",0.0222 (7) (0.00289–0.0712) %
same,"fe (0–24), dose fraction excreted unchanged in the urine, Amean (n) (range)","[2]; single dose, 90 mg tablet",0.0231 (9) (0.00155–0.0704) %
same,"fe (0–24), dose fraction excreted unchanged in the urine, Amean (n) (range)","[2]; single dose, 120 mg tablet",0.0375 (7) (0.00237–0.151) %
same,Patients with transient decrease in p4E-BP1 in PBMC,[3],2/5
same,Patients with stable disease for ⩾4 months,[4]; 10 mg BID,1/5
same,Patients with stable disease for ⩾4 months,[4]; 60 mg BID,1/7
same,Patients with stable disease for ⩾4 months,[4]; 90 mg BID,1/11
same,Patients with stable disease for ⩾4 months,[4]; all cohorts,Seven
same,RECIST complete or partial responses,[4]; all cohorts,no RECIST responses were seen; also recorded: No complete or partial responses were observed
same,"Duration of stable disease, range",[4]; seven patients with stable disease for ⩾4 months,115 to 398 days
